Source: ChEMBL document CHEMBL3611989, “Discovery and characterization of aryl isonitriles as a new class of compounds versus methicillin- and vancomycin-resistant Staphylococcus aureus” (Eur J Med Chem, 2015)
In brackets after ≈: the same amount, converted by molar mass.

Key:
[1] = tested on: Staphylococcus aureus; assay: Bactericidal activity against methicillin-resistant Staphylococcus aureus USA300; assay type: functional
[2] = tested on: Staphylococcus aureus; assay: Antimicrobial activity against methicillin-sensitive Staphylococcus aureus NRS72 assessed as reduction in bacterial growth incubated for 18 to 20 hrs at 37 degC by broth microdilution method; assay type: functional
In short: (§1)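 Modified CLSI broth microdilution. Bacterial suspension of about 1 × 10^5 CFU/mL in tryptic soy broth. Each agent was added in triplicate to the first row and serially diluted down the plate. Plates were incubated at 37 °C for 18-20 h. MIC was read as the lowest concentration with no visible growth.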

[3] = tested on: Staphylococcus aureus; assay: Antimicrobial activity against methicillin-resistant Staphylococcus aureus USA100 assessed as reduction in bacterial growth incubated for 18 to 20 hrs at 37 degC by broth microdilution method; assay type: functional; in short: as §1
[4] = tested on: Staphylococcus aureus; assay: Antimicrobial activity against methicillin-resistant Staphylococcus aureus USA200 assessed as reduction in bacterial growth incubated for 18 to 20 hrs at 37 degC by broth microdilution method; assay type: functional; in short: as §1
[5] = tested on: Staphylococcus aureus; assay: Antimicrobial activity against methicillin-resistant Staphylococcus aureus USA300 assessed as reduction in bacterial growth incubated for 18 to 20 hrs at 37 degC by broth microdilution method; assay type: functional; in short: as §1
[6] = tested on: Staphylococcus aureus; assay: Antimicrobial activity against methicillin-resistant Staphylococcus aureus USA500 assessed as reduction in bacterial growth incubated for 18 to 20 hrs at 37 degC by broth microdilution method; assay type: functional; in short: as §1
[7] = tested on: Staphylococcus aureus; assay: Antimicrobial activity against methicillin-resistant Staphylococcus aureus USA700 assessed as reduction in bacterial growth incubated for 18 to 20 hrs at 37 degC by broth microdilution method; assay type: functional; in short: as §1
[8] = tested on: Staphylococcus aureus; assay: Antimicrobial activity against methicillin-resistant Staphylococcus aureus NRS119 assessed as reduction in bacterial growth incubated for 18 to 20 hrs at 37 degC by broth microdilution method; assay type: functional; in short: as §1
[9] = tested on: Staphylococcus aureus; assay: Antimicrobial activity against vancomycin-intermediate-resistant Staphylococcus aureus NRS1 assessed as reduction in bacterial growth incubated for 18 to 20 hrs at 37 degC by broth microdilution method; assay type: functional; in short: as §1
[10] = tested on: Staphylococcus aureus; assay: Antimicrobial activity against vancomycin-resistant Staphylococcus aureus VRS2 assessed as reduction in bacterial growth incubated for 18 to 20 hrs at 37 degC by broth microdilution method; assay type: functional; in short: as §1
[11] = tested on: J774; assay: Cytotoxicity against mouse J774 cells assessed as reduction in cell viability at 32 uM incubated for 2 hrs by MTS assay; assay type: cell-based; conditions: j774, 2 h
In short: (§2)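 Murine J774 macrophages grown in DMEM with 10% FBS at 37 °C, 5% CO2. Compounds were tested in triplicate at 16, 32, 64 and 128 μM for 2 h, with DMSO-matched vehicle controls. MTS reagent was then added and absorbance read at OD490. Viability is given as percent of DMSO-treated cells (mean of triplicate ± standard deviation), compared by paired t-test (P < 0.05).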

[12] = tested on: J774; assay: Cytotoxicity against mouse J774 cells assessed as reduction in cell viability at 64 uM incubated for 2 hrs by MTS assay; assay type: cell-based; conditions: j774, 2 h; in short: as §2
[13] = tested on: J774; assay type: cell-based; conditions: mouse, j774, 2 h, 128 µM
[14] = Metabolic stability in human liver microsomes assessed as compound remaining incubated for 60 mins in presence of NADPH; assay type: ADME; conditions: read-out: Stability
[15] = Metabolic stability in human liver microsomes assessed as compound remaining incubated for 60 mins in absence of NADPH; assay type: ADME; conditions: read-out: Stability
[16] = tested on: J774; assay: Cytotoxicity against mouse J774 cells assessed as reduction in cell viability up to 64 uM incubated for 2 hrs by MTS assay; assay type: cell-based; conditions: j774, 2 h; in short: as §2
[17] = Selectivity index, ratio of cytotoxicity against mouse J774 cells by MTS assay to MIC for methicillin-resistant Staphylococcus aureus; assay type: toxicity, cell-based; conditions: read-out: Selectivity Index
[18] = Kinetic solubility of the compound in PBS; assay type: physicochemical; conditions: read-out: Kinetic_solubility

| Compound | MBC [1] | MIC [2] | MIC [3] | MIC [4] | MIC [5] | MIC [6] | MIC [7] | MIC [8] | MIC [9] | MIC [10] | Activity [11] | Activity [12] | Activity [13] | remaining at 1 h [14] | remaining at 1 h [15] | Activity [16] | selectivity ratio [17] | solubility kinetic [18] |
| --- | --- | --- | --- | --- | --- | --- | --- | --- | --- | --- | --- | --- | --- | --- | --- | --- | --- | --- |
| [C-]#[N+]c1ccccc1/C=C(\CC)c1ccccc1 | > 128 µM | 8 µM (≈ 1.87 µg/mL) | 8 µM (≈ 1.87 µg/mL) | 16 µM (≈ 3.73 µg/mL) | 32 µM (≈ 7.47 µg/mL) | 32 µM (≈ 7.47 µg/mL) | 8 µM (≈ 1.87 µg/mL) | 64 µM (≈ 14.9 µg/mL) | 8 µM (≈ 1.87 µg/mL) | 32 µM (≈ 7.47 µg/mL) | Non-toxic | Non-toxic | Non-toxic |  |  |  |  |  |
| [C-]#[N+]c1ccccc1/C=C/c1ccccc1 |  |  | 2 µM (≈ 0.411 µg/mL) | 4 µM (≈ 0.821 µg/mL) | 4 µM (≈ 0.821 µg/mL) | 32 µM (≈ 6.57 µg/mL) | 4 µM (≈ 0.821 µg/mL) | 4 µM (≈ 0.821 µg/mL) | 2 µM (≈ 0.411 µg/mL) | 32 µM (≈ 6.57 µg/mL) | Non-toxic | Non-toxic | Toxic | 24% | 51% | Non-toxic | 16 | 15.6 µM (≈ 3.2 µg/mL) |
| [C-]#[N+]c1ccccc1/C=C/c1ccc(OC)cc1 |  | 4 µM (≈ 0.941 µg/mL) | 8 µM (≈ 1.88 µg/mL) | 2 µM (≈ 0.471 µg/mL) | 16 µM (≈ 3.76 µg/mL) | > 128 µM | 8 µM (≈ 1.88 µg/mL) | 32 µM (≈ 7.53 µg/mL) | 4 µM (≈ 0.941 µg/mL) | 32 µM (≈ 7.53 µg/mL) | Non-toxic | Non-toxic | Toxic |  |  |  |  |  |
| [C-]#[N+]c1ccccc1/C=C/c1cccc(OC)c1 |  | 8 µM (≈ 1.88 µg/mL) | 8 µM (≈ 1.88 µg/mL) | 4 µM (≈ 0.941 µg/mL) | 16 µM (≈ 3.76 µg/mL) | 32 µM (≈ 7.53 µg/mL) | 16 µM (≈ 3.76 µg/mL) | 32 µM (≈ 7.53 µg/mL) | 4 µM (≈ 0.941 µg/mL) | 32 µM (≈ 7.53 µg/mL) | Non-toxic | Non-toxic | Non-toxic |  |  |  |  |  |
| [C-]#[N+]c1ccccc1/C=C/c1ccccc1OC |  | 8 µM (≈ 1.88 µg/mL) | 8 µM (≈ 1.88 µg/mL) | 8 µM (≈ 1.88 µg/mL) | 8 µM (≈ 1.88 µg/mL) | 8 µM (≈ 1.88 µg/mL) | 8 µM (≈ 1.88 µg/mL) | 16 µM (≈ 3.76 µg/mL) | 4 µM (≈ 0.941 µg/mL) | 16 µM (≈ 3.76 µg/mL) | Non-toxic | Non-toxic | Toxic |  |  |  |  |  |
| [C-]#[N+]c1ccccc1/C=C/c1ccc(F)cc1 |  | 4 µM (≈ 0.893 µg/mL) | 8 µM (≈ 1.79 µg/mL) | 2 µM (≈ 0.446 µg/mL) | 8 µM (≈ 1.79 µg/mL) | 16 µM (≈ 3.57 µg/mL) | 8 µM (≈ 1.79 µg/mL) | 16 µM (≈ 3.57 µg/mL) | 4 µM (≈ 0.893 µg/mL) | 32 µM (≈ 7.14 µg/mL) | Non-toxic | Non-toxic | Toxic |  |  |  |  |  |
| [C-]#[N+]c1ccccc1/C=C/c1ccccc1F |  | 4 µM (≈ 0.893 µg/mL) | 8 µM (≈ 1.79 µg/mL) | 2 µM (≈ 0.446 µg/mL) | 16 µM (≈ 3.57 µg/mL) | 16 µM (≈ 3.57 µg/mL) | 8 µM (≈ 1.79 µg/mL) | 32 µM (≈ 7.14 µg/mL) | 4 µM (≈ 0.893 µg/mL) | 32 µM (≈ 7.14 µg/mL) | Non-toxic | Non-toxic | Toxic |  |  |  |  |  |
| [C-]#[N+]c1ccccc1/C=C/c1cccc(F)c1 |  | 8 µM (≈ 1.79 µg/mL) | 16 µM (≈ 3.57 µg/mL) | 16 µM (≈ 3.57 µg/mL) | 32 µM (≈ 7.14 µg/mL) | 128 µM (≈ 28.6 µg/mL) | 16 µM (≈ 3.57 µg/mL) | 128 µM (≈ 28.6 µg/mL) | 8 µM (≈ 1.79 µg/mL) | 128 µM (≈ 28.6 µg/mL) | Non-toxic | Toxic | Toxic |  |  |  |  |  |
| [C-]#[N+]c1ccccc1/C=C/c1ccc(C(F)(F)F)cc1 |  | 4 µM (≈ 1.09 µg/mL) | 4 µM (≈ 1.09 µg/mL) | 2 µM (≈ 0.547 µg/mL) | 8 µM (≈ 2.19 µg/mL) | 16 µM (≈ 4.37 µg/mL) | 2 µM (≈ 0.547 µg/mL) | 16 µM (≈ 4.37 µg/mL) | 2 µM (≈ 0.547 µg/mL) | 16 µM (≈ 4.37 µg/mL) | Non-toxic | Non-toxic | Toxic |  |  |  |  |  |
| [C-]#[N+]c1ccccc1/C=C/c1ccccc1C(F)(F)F |  | 8 µM (≈ 2.19 µg/mL) | 16 µM (≈ 4.37 µg/mL) | 16 µM (≈ 4.37 µg/mL) | 32 µM (≈ 8.74 µg/mL) | 16 µM (≈ 4.37 µg/mL) | 16 µM (≈ 4.37 µg/mL) | > 128 µM | 8 µM (≈ 2.19 µg/mL) | 32 µM (≈ 8.74 µg/mL) | Non-toxic | Non-toxic | Toxic |  |  |  |  |  |
| [C-]#[N+]c1ccccc1/C=C/c1ccc(C)cc1 |  | 16 µM (≈ 3.51 µg/mL) | 4 µM (≈ 0.877 µg/mL) | 4 µM (≈ 0.877 µg/mL) | 16 µM (≈ 3.51 µg/mL) | 32 µM (≈ 7.02 µg/mL) | 8 µM (≈ 1.75 µg/mL) | 64 µM (≈ 14 µg/mL) | 4 µM (≈ 0.877 µg/mL) | 32 µM (≈ 7.02 µg/mL) | Non-toxic | Non-toxic | Toxic |  |  |  |  |  |
| [C-]#[N+]c1ccccc1/C=C/c1ccccn1 |  | 64 µM (≈ 13.2 µg/mL) | 64 µM (≈ 13.2 µg/mL) | 64 µM (≈ 13.2 µg/mL) | 16 µM (≈ 3.3 µg/mL) | 64 µM (≈ 13.2 µg/mL) | 32 µM (≈ 6.6 µg/mL) | 128 µM (≈ 26.4 µg/mL) | 64 µM (≈ 13.2 µg/mL) | 32 µM (≈ 6.6 µg/mL) | Non-toxic | Non-toxic | Toxic |  |  |  |  |  |
| [C-]#[N+]c1ccccc1/C=C/c1cccnc1 |  | 64 µM (≈ 13.2 µg/mL) | 32 µM (≈ 6.6 µg/mL) | 32 µM (≈ 6.6 µg/mL) | 16 µM (≈ 3.3 µg/mL) | 32 µM (≈ 6.6 µg/mL) | 32 µM (≈ 6.6 µg/mL) | 64 µM (≈ 13.2 µg/mL) | 64 µM (≈ 13.2 µg/mL) | 32 µM (≈ 6.6 µg/mL) | Non-toxic | Non-toxic | Non-toxic |  |  |  |  |  |
| [C-]#[N+]c1cccc(/C=C/c2ccccc2)c1 |  | 16 µM (≈ 3.28 µg/mL) | 32 µM (≈ 6.57 µg/mL) | 32 µM (≈ 6.57 µg/mL) | 16 µM (≈ 3.28 µg/mL) | > 128 µM | 16 µM (≈ 3.28 µg/mL) | 64 µM (≈ 13.1 µg/mL) | 32 µM (≈ 6.57 µg/mL) | 32 µM (≈ 6.57 µg/mL) | Non-toxic | Non-toxic | Toxic |  |  |  |  |  |
| CC/C(=C\c1ccccc1)c1ccccc1 |  | > 128 µM | > 128 µM | > 128 µM | > 128 µM | > 128 µM | > 128 µM | > 128 µM | > 128 µM | > 128 µM | Non-toxic | Non-toxic | Toxic |  |  | Non-toxic |  |  |
| CC(=O)CC(c1ccccc1)c1c(O)c2ccccc2oc1=O (stereo not drawn) [WARFARIN] |  |  |  |  |  |  |  |  |  |  |  |  |  | 93% | 94% |  |  |  |
